High-throughput results: PubChem BioAssay, The Scripps Research Institute Molecular Screening Center
Hits are enriched below; roughly 2.5% of the tested compounds scored in any of these assays.
OX1R antag-1: human HCRTR1 antagonism | actives 0.43% (n = 330,000) | inhibition, % at 5 µM | AID 434989 | CHO/OX1R cells, Fluo-8 calcium fluorescence, orexin A | O43613;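 active means inhibition above its plate's threshold, mean inhibition of all tested compounds on the plate plus 3 SD, cut at about 37% in these data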;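 further: 0% = orexin A challenge wells and 100% = SB-334867-A antagonist wells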
Target sequence (O43613 whole entry, looked up): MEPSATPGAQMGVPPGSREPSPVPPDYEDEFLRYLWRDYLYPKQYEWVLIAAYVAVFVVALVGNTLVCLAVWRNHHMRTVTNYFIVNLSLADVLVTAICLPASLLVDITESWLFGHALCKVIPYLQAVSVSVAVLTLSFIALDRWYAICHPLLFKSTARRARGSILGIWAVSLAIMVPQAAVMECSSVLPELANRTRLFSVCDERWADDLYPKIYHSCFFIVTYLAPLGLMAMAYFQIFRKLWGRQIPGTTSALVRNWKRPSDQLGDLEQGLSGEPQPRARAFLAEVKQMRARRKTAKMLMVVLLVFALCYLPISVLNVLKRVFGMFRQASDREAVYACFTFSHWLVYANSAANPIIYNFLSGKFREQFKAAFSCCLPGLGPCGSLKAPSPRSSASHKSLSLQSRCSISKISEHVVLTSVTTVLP
TRPML3 agonist: human mucolipin-3 channel agonism | Q8TDD5 | HEK293 TRPML3-YFP, Fluo-8 calcium fluorescence; 100% = the carbachol control signal | activation, % at 3 µM | actives 0.29% (n = 220,000) | AID 1448;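 active means activation above its plate's cutoff, the mean activation of the plate's test wells plus 3 SD, cut at about 12% in these data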;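 further: 0% = DMSO only wells and 100% = carbachol wells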
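system = HEK293 cells stably carrying human TRPML3-YFP | doses = one concentration, 3 µM nominal, 0.3% DMSO | timing = dye loading 1 h 37 °C then 30 min ambient, 125 s read | detection = Fluo-8 calcium dye fluorescence, ex 470-495, em 515-575 nm | benchmarks = high control carbachol 87 µM, low control DMSO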
CHO parental Ca: signal in parental CHO cells, OX1R antagonist counter-screen | inhibition, % at 5.6 µM | actives 0.63% (n = 330,000) | parental CHO-K1, ATP-induced calcium, Fluo-8 fluorescence | AID 463079;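 active means inhibition above that plate's mean sample inhibition plus 3 SD, cut at about 26% in these data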;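 further: 0% = ATP-challenged DMSO wells and 100% = DMSO wells without ATP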
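Assay system: untransfected parental CHO cell line. Also added: ATP agonist challenge. Dosing: one dose, 5.6 µM nominal. Measured by: Fluo-8 fluorescence. Read-out: % inhibition. Benchmarks: ATP wells versus no-ATP DMSO wells. Repeats: no replicates.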
zfTRPN1 agonist: agonists of zebrafish TRPN1 channel; HEK293 zebrafish TRPN1-YFP, Fluo-8 calcium fluorescence; 100% = response to 87 µM carbachol; activation, % at 3 µM; actives 0.18% (n = 220,000); AID 1424;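 active means activation above its plate's cutoff, the mean activation of test wells on that plate plus 3 SD, cut at about 19% in these data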;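 further: 0% = DMSO alone and 100% = 87 µM carbachol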
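Material – zebrafish TRPN1-YFP in HEK293 cells · Doses – 3 µM single point · Schedule – dye 1 h 37 °C plus 30 min RT · Signal – Fluo-8 calcium fluorescence, excitation 470-495 nm, emission 515-575 nm · Read-out – % activation versus carbachol response · Control set – carbachol high, DMSO low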
OX1R antag-2: OX1R (human) antagonism; OX1R-expressing cells, FRET antagonist read-out; inhibition, % at 6.6 µM; actives 1.8% (n = 330,000); AID 485270; in the data active means inhibition mostly above about 38%, no sharp cut-off; inactive means mostly below about 40%;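 further: 0% = agonist challenge alone and 100% = reference antagonist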
The depositor's hits bear a star; . = not tested or not shown.

SMILES | OX1R antag-1 | TRPML3 agonist | CHO parental Ca | zfTRPN1 agonist | OX1R antag-2
CCN(CC)S(=O)(=O)c1ccc(N=NC2=C(O)CCCC2=O)cc1 | -12.9 | 0.2 | -9.7 | 2.0 | 54.9*
Cc1cc(OCC(O)CN(C)C(=O)C(C)Oc2ccccc2)ccc1Cl (stereo not given) | 12.2 | . | -13.9 | . | 48.0*
O=C(NCCC(=O)N1CCN(c2ccccn2)CC1)c1ccc([N+](=O)[O-])cc1 | -5.0 | . | -10.4 | . | 34.7*
COc1ccccc1NC(=O)C(C)Sc1nc(-c2ccccc2)cn1N (stereo not given) | -19.8 | . | -27.8 | . | 23.9
COc1cccc(NC(=O)[C@H](CC(C)C)NC(=O)[C@@H]2Cc3ccccc3CN2)c1 | -17.5 | . | -31.9 | . | 8.3
CNc1ncc(C(=O)c2ccc(-c3ccccc3)cc2)s1 | -8.0 | 0.6 | 4.1 | 4.2 | 13.1
CCn1nc(C(C)C)cc1C(=O)N1CCCC(CO)(Cc2ccc(F)cc2F)C1 (stereo not given) | 2.6 | . | -21.2 | . | 44.3*
O=C(Nc1ncccc1O)c1ccc2c(c1)OCCO2 | -10.5 | . | 2.3 | . | 11.5
O=C1CN(C(=O)/C=C/c2ccccc2F)c2ccccc2N1 | -8.9 | 0.5 | -2.9 | -0.4 | 18.4
O=C(OCc1c(F)cccc1Cl)c1cccc(S(=O)(=O)N2CCOCC2)c1 | -29.8 | . | -12.6 | . | 4.2
COc1ccc(C(=O)N2CCN(c3nc4cc(C)ccc4cc3C#N)CC2)c(OC)c1 | -20.2 | -0.3 | -25.7 | 0.6 | 19.9
C=CCn1c(O)c(N=Nc2ccccc2O)c2ccccc21 | 76.5* | . | 66.5* | . | 6.1
Cc1ccc(Oc2nnc(-c3cccs3)c3ccccc23)cc1C | -6.5 | 0.7 | 40.3* | 0.9 | 5.9
O=C(c1ccccc1NS(=O)(=O)c1ccc([N+](=O)[O-])cc1[N+](=O)[O-])N1O[C@@H]2C=C[C@H]1C2 | -6.7 | . | -8.0 | . | 45.6*
O=c1c2cc(F)ccc2sn1-c1ccccc1 | 46.0 | . | 72.0* | . | 29.4
NC(=O)c1ccc(NCCc2ccccc2)c([N+](=O)[O-])c1 | -29.5 | -0.3 | 0.0 | -1.5 | 37.0
COc1ccc(OC)c(NC(=O)COC(=O)CCCN=C2NS(=O)(=O)c3ccccc32)c1 | -1.0 | . | -10.0 | . | 3.3
CCC(=O)c1ccc(OCC(=O)Nc2cccc(S(=O)(=O)N(C)c3ccccc3)c2)cc1 | 77.0* | . | 43.6* | . | 26.8*
Cc1cccc(NC(=O)CCS(=O)(=O)c2cccc3nsnc23)c1C | -27.2 | -0.3 | -23.9 | 0.4 | 63.3*
COC(=O)CSc1nc2nc(C)c(Br)cc2[nH]1 | -20.0 | 0.0 | -9.4 | -0.7 | 14.4
CCCSc1nc(C)cc(C)c1S(=O)(=O)c1ccccc1C | 53.7* | 4.2 | 28.0 | -0.9 | 34.1
COc1ccccc1N1CCN(C(=O)C(C)CS(=O)(=O)c2ccc3c(c2)NC(=O)CS3)CC1 (stereo not given) | -36.8 | . | -15.4 | . | 1.8
O=C(O/N=C1\CCS(=O)(=O)c2sccc21)C1CC1 | -10.6 | 0.8 | -10.6 | 0.0 | 3.5
C[C@H](CO)N1C[C@H](C)[C@@H](CN(C)C(=O)Nc2ccc(F)cc2)Oc2ccc(NS(C)(=O)=O)cc2C1=O | -10.4 | . | -3.0 | . | 10.3
CC(=O)c1ccccc1NC(=O)COC(=O)C1CCCN1S(=O)(=O)c1ccccc1F (stereo not given) | -12.5 | . | -21.1 | . | 5.9
SMILES | OX1R antag-1 | TRPML3 agonist | CHO parental Ca | zfTRPN1 agonist | OX1R antag-2
COc1ccc(NC(=O)CNC(=O)Cc2cccc3ccccc23)c(OC)c1 | -27.2 | . | -28.7 | . | 13.9
Cc1nnc(-n2ncc(C#N)c2N)c2nn(-c3ccccc3F)c(C)c12 | . | 0.7 | . | 1.8 | .
O=C(Nc1ccc(Cl)c([N+](=O)[O-])c1)c1ccc(NCCCN2CCOCC2)c([N+](=O)[O-])c1 | 1.4 | 0.9 | 42.4* | -0.8 | 24.0
CCc1cccc(C)c1NC(=O)CSc1ncn[nH]1 | 1.6 | 0.9 | 29.1* | 1.5 | -4.5
Cc1cc(N)n2nc(C)c(-c3ccc(Cl)cc3)c2n1 | -10.8 | 0.1 | -11.8 | -0.3 | 10.4
Cc1cccc(C=Nc2ccc3c4c(cccc24)CC3)c1O | 54.0* | 6.8 | 38.9* | 9.1 | 17.3
Cc1cnn(Cc2cccnc2)c1N | -10.8 | 0.3 | -8.0 | 2.0 | 4.9
CCNC(=O)O/N=C1\CCCCC1c1ccc([N+](=O)[O-])cc1[N+](=O)[O-] (stereo not given) | -16.2 | . | -3.1 | . | 45.5*
C[C@@H](C(=O)NCc1c(F)cccc1Cl)N1C(=O)N2CCc3c([nH]c4ccccc34)[C@@]2(C)C1=O | 22.1 | . | -6.7 | . | 67.4*
Cc1ccc([N+](=O)[O-])cc1NC(=O)Nc1cccc(F)c1 | . | 10.7 | . | 23.9* | .
Cc1cc(NC(=O)C2C3C(=O)N(c4cccnc4)C(C(=O)NC(C)(C)C)C34C=CC2(C)O4)no1 (stereo not given) | -18.8 | 0.5 | -1.9 | -0.2 | 7.9
O=S(=O)(c1cnc(Cl)c(Cl)c1)N1CCc2ccccc21 | -16.7 | 15.7* | -7.5 | -1.7 | 3.6
Cc1cccc(NC(=O)N2CCC(NC(=O)C3CCCCC3)CC2)c1 | -8.6 | . | -4.9 | . | 32.0
O=C(COc1ccc(Cl)cc1)NCCCNC(=O)c1ccncc1 | -3.7 | . | 0.9 | . | 1.0
CC1CCCCN1CCNC(=O)c1ccc2c(=O)n(Cc3ccc(Cl)cc3)c(=S)[nH]c2c1 (stereo not given) | 17.0 | . | 6.8 | . | 24.6
CCCCCCN1C=CC(=C/C=C(\C#N)C(=O)OCC)C=C1 | 99.2* | 55.2* | 73.8* | 65.2* | 17.8
Nc1cc(Cl)ccc1N1CCCCCC1 | -16.6 | 0.6 | -2.2 | -1.0 | 17.1
CN(CC(=O)Nc1cccc(F)c1)C(=O)CNS(=O)(=O)c1ccc(N(C)C)c([N+](=O)[O-])c1 | -16.0 | . | -10.0 | . | 13.3
O=C(Nc1nc(-c2cccs2)cs1)c1ccco1 | -26.3 | -0.1 | -25.8 | -2.5 | 9.6
Cc1ccc(C)c(NC(=O)[C@@H]2CCCN2S(=O)(=O)c2ccccc2F)c1 | 21.2 | . | -9.5 | . | 42.8*
CNC(=O)CC1C(=O)N(Cc2ccccc2)C(=S)N1NC(=O)c1cccc(F)c1 (stereo not given) | -4.1 | 1.1 | -9.8 | 2.2 | 31.6
c1ccc(Oc2nnc(-c3cccs3)c3ccccc23)cc1 | -15.8 | 0.1 | 19.6 | -0.8 | 13.3
Cc1ccc(C(C)C)c(OCC(=O)NNCC(=O)Nc2cccc(F)c2)c1 | -6.3 | . | -25.8 | . | 21.9
COc1cc(-c2noc(C)c2-c2ccc(N(C)C)nc2)cc(OC)c1OC | -1.5 | . | -6.0 | . | 74.7*
Cc1cc(S(=O)(=O)NCc2ccccc2)ccc1OCC(=O)Nc1cccc([N+](=O)[O-])c1 | 53.3* | -0.1 | 48.9* | -0.1 | 84.4*
O=C1OC(c2ccc3c(c2)OCO3)N(C(=O)c2ccc(Cl)c(Cl)c2)c2ccccc21 (stereo not given) | -1.0 | -0.1 | 2.2 | -0.1 | 76.2*
Cc1cc(C(=O)N/N=C/c2ccc([N+](=O)[O-])o2)c(C)o1 | 8.0 | 1.0 | -5.4 | 0.4 | 31.8
C=CCN(c1ccc(Cl)cc1)S(=O)(=O)c1cccc(C(=O)O)c1 | -26.5 | 0.1 | 2.9 | -1.3 | 7.4
O=C1[C@@H]2CSCN2C(=O)CN1Cc1c(F)cccc1Cl | -12.5 | . | -0.4 | . | -1.1
